From PubChem
MrgX1 antagonist: antagonists of human MrgX1 receptor | hit rate 1.3% among 310,000 | Q96LB2 | MRGX1-HEK293 calcium flux, Fluo-4, BAM8-22 antagonism; active compounds read low | B-score at 10 µM;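 active = calcium-response B-score plate-corrected more than 3 library SD below zero, starting fluorescence within 5 deviations, no agonist response on first addition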;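 also: peak minus trough fluorescence over baseline after final BAM8-22 challenge near maximal dose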
Target sequence (Q96LB2 whole entry, looked up): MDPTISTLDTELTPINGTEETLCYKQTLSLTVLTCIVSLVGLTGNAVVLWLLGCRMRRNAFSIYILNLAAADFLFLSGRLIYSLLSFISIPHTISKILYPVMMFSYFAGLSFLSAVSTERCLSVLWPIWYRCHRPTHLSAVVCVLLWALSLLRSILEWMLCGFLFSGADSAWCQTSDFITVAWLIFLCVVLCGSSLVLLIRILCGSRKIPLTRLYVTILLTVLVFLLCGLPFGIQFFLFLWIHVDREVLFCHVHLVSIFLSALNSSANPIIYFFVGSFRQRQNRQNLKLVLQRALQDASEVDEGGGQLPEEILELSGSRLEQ
MrgX1 ag: activates human MrgX1 receptor signaling | B-score at 10 µM | Q96LB2 | hit rate 0.44% among 310,000 | MrgX1-HEK293 cells, Fluo-4 calcium fluorescence, agonist mode; active compounds read high;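 active = calcium response B-score plate-corrected fluorescence ratio at least 3 library SD, with starting fluorescence B-score inside 5 SD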
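times = overnight plating, then 30 min 37 °C plus 30 min room-temperature dye loading | assay system = stable human MrgX1 HEK293 cell line | input = fifteen thousand cells per well | signal = kinetic calcium dye fluorescence, Fluo-4 NW | dosing = compound delivered in addition one of three | read-out = B-scored fluorescence response ratio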
RGS4 pot: potentiators or activators of RGS4; HEK293 M3R/inducible RGS4, carbachol calcium flux Fluo4; active compounds read low; B-score at 10 µM; hit rate 0.92% among 310,000; AID 463111;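 active = B-score of the integrated calcium signal more than 4 SD below the library mean, with starting fluorescence not abnormally high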;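 also: negative B-score means reduced calcium response which marks RGS4 activation or potentiation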
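Assay system: Inducible-RGS4 HEK293 cells carrying M3 receptor | Schedule: Compound preincubation 20 min at room temperature before agonist | Signal: Kinetic calcium fluorescence imaging with Fluo4-AM dye, 2 µM | Read-out basis: B score from integrated fluorescence ratio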
RGS4 block: inhibitors of human RGS4; hit rate 0.45% among 310,000; B-score at 10 µM; HEK293 M3R/RGS4 inducible, Fluo-4 calcium flux; active compounds read high; triggered by carbachol at its EC20;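 active = B-score, a plate-corrected calcium signal, over three deviations above library mean, with baseline fluorescence within five deviations of library mean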;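 also: RGS4 expression induced by doxycycline in cells with stable M3 receptor; B-score is computed from the integrated fluorescence ratio over baseline after carbachol; higher B-score means a larger calcium signal and so more RGS4 inhibition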
Target sequence (P49798 whole entry, looked up): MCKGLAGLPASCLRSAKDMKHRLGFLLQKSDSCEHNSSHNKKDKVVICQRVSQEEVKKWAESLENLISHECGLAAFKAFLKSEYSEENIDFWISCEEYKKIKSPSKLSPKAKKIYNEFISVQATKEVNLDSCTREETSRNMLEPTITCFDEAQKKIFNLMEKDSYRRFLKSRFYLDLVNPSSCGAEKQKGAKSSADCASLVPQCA
MrgX1 PAM: human MrgX1 positive allosteric modulation, primary screen; MrgX1-HEK293, Fluo-4 calcium flux, FDSS; active compounds read high; Q96LB2; hit rate 0.63% among 310,000; AID 588675; B-score at 10 µM;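 active = plate-corrected calcium response at least 3 library SD above typical, normal starting fluorescence, not activating the receptor alone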;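 also: compound read alongside a low EC10 to EC30 dose of BAM8-22 agonist; peak minus trough fluorescence over baseline measured at the second addition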
RGS4 inh valid: RGS4 inhibitor validation; shares compounds with RGS4 block; HEK293 M3R/RGS4, carbachol calcium Fluo-4 fluorescence; carbachol added at its EC20; 0 = buffer wells, 100 = carbachol control; calcium response, % at 10 µM; hit rate 65% among 1,700;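 active = duplicate-averaged calcium response above the buffer-only control mean plus 5 SD of those controls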;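 also: integrated fluorescence ratio F max minus min over baseline F0; higher response in RGS4-induced cells means RGS4 inhibition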
RGS4 uninduced: non-induced cell nonspecific activity of RGS4 inhibitors; shares compounds with RGS4 block; AID 493000; hit rate 20% among 1,900; activity (percent), % at 10 µM; HEK293 M3R non-induced, carbachol calcium Fluo-4; submaximal (EC20) carbachol stimulus; buffer wells 0%, carbachol control wells 100%; call rule not given here;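 also: RGS4 induction absent so cells express M3R without RGS4; higher means more calcium signal and flags a non-specific hit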
RGS4 inh ctr2: second RGS4 inhibitor counter-screen in uninduced cells lacking carbachol; calcium response (agonist-mode artifact), % at 10 µM; HEK293 M3R/RGS4 non-induced, Fluo-4 calcium, no carbachol; normalised: buffer wells 0%, carbachol wells 100%; AID 493001; hit rate 22% among 1,900; shares compounds with RGS4 block;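 active = duplicate-averaged calcium rise in uninduced cells above buffer wells' mean plus 5 SD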
A number is an active result; i = inactive; nt = not tested or not shown. This is a sample that favours compounds with a hit; in the whole collection about 3.5% have one here.

SMILES	MrgX1 antagonist	MrgX1 ag	RGS4 pot	RGS4 block	MrgX1 PAM	RGS4 inh valid	RGS4 uninduced	RGS4 inh ctr2
CCOC(=O)[C@@H]1[C@H]2COc3ccccc3[C@H]2N2C(=O)N(c3ccc(Cl)cc3)C(=O)[C@]12C	i	i	i	i	i	i	i	i
Cc1ccc(CNC(=O)Nc2ccc(F)cc2)n1C	i	i	i	i	i	nt	nt	nt
FC(F)(F)c1cccc(CNC(=S)Nc2ccccc2)c1	i	i	i	i	i	nt	nt	nt
c1ccc(-c2nc(NCc3cccnc3)c3ccccc3n2)cc1	i	i	i	i	i	i	i	i
CC(=O)C1=C(O)C(=O)N(c2cc(C(C)(C)C)on2)C1c1ccc(C(C)C)cc1 (stereo not given)	i	i	i	i	i	i	i	56%
CCCN(CC#CC(O)(c1ccccc1)c1cccnc1)CCC (stereo not given)	i	i	i	i	i	nt	nt	nt
Cc1ccc(-c2[nH]nc(N)c2N=Nc2ccccc2C)cc1	i	i	i	10	i	i	i	i
O=C(Nc1ccncc1)c1ccc2c(c1)S(=O)(=O)c1ccccc1C2=O	i	i	i	i	i	nt	nt	nt
Cc1csc(=N)n1CC(=O)N1CCc2ccccc21	i	i	i	i	i	nt	nt	nt
COc1cccc(/C=C2/C(=O)NN(c3ccc(F)cc3)C2=O)c1	i	i	i	i	i	nt	i	i
COc1cc(C2(c3ccc(O)c(OC)c3)C(=O)N(C)c3ccc(Br)cc32)ccc1O	i	i	i	5.7	i	12%	i	i
CCOCCCNC(=S)N(CCO)Cc1cc2cc3c(cc2[nH]c1=O)OCCO3	i	i	i	i	i	i	i	i
CCCSCCCNC(=O)CN1C(=O)COc2ccc(S(=O)(=O)N3CCCC3)cc21	i	i	i	i	i	nt	nt	nt
COc1ccc(/C=C/C(=O)c2c(O)ccc3c(C)cc(=O)oc23)cc1	i	i	i	i	i	i	i	i
O=C1/C(=C/c2ccncc2)CCC/C1=C\c1ccncc1	nt	nt	i	23.6	nt	107.0%	i	i
NC(=O)CC(NC(=O)Cc1ccc(Br)cc1)c1ccc(NC2CCCCCC2)c([N+](=O)[O-])c1 (stereo not given)	i	i	i	i	i	i	i	i
CCCn1c(N)c(N(CCOC)C(=O)c2cccc(Cl)c2)c(=O)[nH]c1=O	i	i	i	i	i	nt	nt	nt
Oc1c(Br)cc(Br)cc1C=Nc1ccc2c(c1)OCCO2	i	i	i	5.8	i	i	i	74%
Cc1cc(Nc2ccccc2)nc(NCc2ccccc2)n1	i	i	i	i	i	nt	nt	nt
CCCCOc1ccc(C(=O)N2CCN(CC(=O)Nc3ccc(C)cc3)CC2)cc1OC	i	i	i	i	i	nt	nt	nt
COc1ccc(C2=Nn3c(nnc3C3CCCCC3)SC2)cc1OC	i	i	i	11	i	22%	49%	i
COc1ccc(N(CC(=O)NCc2ccc(F)cc2)C(=O)c2snc(C(N)=O)c2N)cc1	i	i	i	i	i	nt	nt	nt
CCc1nnc(NS(=O)(=O)c2ccc(N=Cc3c(C)[nH]n(-c4ccc(Cl)cc4)c3=O)cc2)s1	i	i	i	i	i	nt	i	i
CCSc1n[nH]c2nc3c(c(=O)n12)C1(CCCCC1)Cc1ccccc1-3	i	i	i	i	i	nt	i	i
O=C(O)c1ccccc1N/N=C/C1=C(N2CCOCC2)C(=C\c2ccccc2)/CC1	i	39	i	8.2	i	30%	i	140%
SMILES	MrgX1 antagonist	MrgX1 ag	RGS4 pot	RGS4 block	MrgX1 PAM	RGS4 inh valid	RGS4 uninduced	RGS4 inh ctr2
CCOC(=O)[C@@H]1[C@H]2COc3ccccc3[C@H]2N2C(=O)N(c3ccc(F)cc3)C(=O)[C@]12C	i	i	i	i	i	i	i	i
Cc1ccsc1/C=N/NC(=S)NCc1ccccc1	i	i	i	i	i	nt	i	i
Cc1c(C#N)c(O)n(CCO)c(=O)c1N=Nc1ccc2c(c1)COC2=O	i	i	i	5.24	i	i	i	18.0%
CCOC(=O)c1cnc2c(Cl)cccc2c1NCCN(C)C	i	i	i	i	i	nt	nt	nt
CCOC(=O)c1c(C)oc2c1cc(NS(=O)(=O)c1ccc(C(=O)O)cc1)c1ccccc12	i	i	i	i	i	nt	i	i
Cc1[nH]nc(N)c1N=Nc1ccc(Br)cc1	i	i	i	17	i	20%	i	i
O=C(CCN1CCOCC1)c1ccc2c(c1)OCCO2	i	i	i	21	i	20%	i	18%
COc1ccccc1Cn1c(=O)oc2ccc(C)cc21	i	i	i	i	i	nt	nt	nt
COc1ccc(CC(=O)Nc2ccc(C(=O)Nc3ccccc3C(=O)O)cc2)cc1OC	i	i	i	i	i	nt	nt	nt
COc1ccc(CNC(=O)CCS(=O)(=O)c2ccc3c(c2)oc(=O)n3C)cc1	i	i	i	i	i	nt	nt	nt
O=C(Nc1nc(-c2cccc3ccccc23)cs1)c1cnccn1	i	i	i	5.5	i	28%	34%	i
CCN1CCN(c2ncc(C(=O)Nc3c(F)cc(F)cc3Br)c3ccccc23)CC1	i	i	i	i	i	nt	nt	nt
O=c1[nH]nc(-c2ccc(F)cc2)cc1Cc1ccc(F)cc1	i	i	i	i	i	nt	i	i
CC(=O)c1c(C)[nH]c(C(=O)/C(C#N)=C/c2cccc(C)c2)c1C	i	i	i	i	i	nt	nt	nt
CCn1c(=O)c2c(n3c(=S)[nH]nc13)-c1ccccc1CC21CCCCC1	i	i	i	8.3	i	46%	57%	i
Cc1ccc(N2C(=O)N(CC(=O)N3CCCc4ccccc43)C(=O)C2C)cc1 (stereo not given)	i	i	i	i	i	nt	nt	nt
O=C(NC1CCN(Cc2ccc3ccccc3c2)CC1)c1ccccc1	i	i	i	i	i	nt	nt	nt
CCOc1ccc(-c2csc(NC(=O)CSC3=NC(=O)CN3C(C)=O)n2)c2ccccc12	i	i	i	i	i	nt	nt	nt
Cc1noc(/C=C/c2cccnc2)c1[N+](=O)[O-]	i	i	i	5.7	i	18%	i	i
Cc1nn(Cc2ccc(C(=O)NN)o2)c(C)c1Cl	i	i	i	i	i	nt	nt	nt
CCC(C(=O)N1CCCC1)n1nc(C)c2c(C)n(-c3ccccc3)nc2c1=O (stereo not given)	i	i	i	i	i	i	i	i
